The values below come from ChEMBL document CHEMBL3739289, “Discovery, synthesis and structure-activity analysis of symmetrical 2,7-disubstituted fluorenones as urea transporter inhibitors” (Medchemcomm, 2015).

Calls of active or inactive are those of the source. The calls are words filed in the database; no cut-off is given here.

A short description of data set [1]: Metabolic stability in rat liver microsomes assessed as compound remaining after 15 mins by RP-HPLC analysis in presence of NADPH. In kind it is ADME. As to conditions: read-out: Stability. The essentials:
(§1)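 Compounds incubated with rat liver microsomes plus NADPH for up to 60 min. Parent loss and metabolite appearance followed by LC/MS.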
Background: Liver microsomes are a subcellular fraction often used to study metabolism.

Data set [2] in a line: Drug metabolism in rat liver microsomes assessed as cytochrome P450 monooxygenase-mediated oxidation by LC/MS analysis. Format: ADME. In short, it runs like this: as §1
In data set [3] the target is T1, Urea transporter 1 (Rattus norvegicus, UniProt P97689).
T1 sequence (P97689 whole entry): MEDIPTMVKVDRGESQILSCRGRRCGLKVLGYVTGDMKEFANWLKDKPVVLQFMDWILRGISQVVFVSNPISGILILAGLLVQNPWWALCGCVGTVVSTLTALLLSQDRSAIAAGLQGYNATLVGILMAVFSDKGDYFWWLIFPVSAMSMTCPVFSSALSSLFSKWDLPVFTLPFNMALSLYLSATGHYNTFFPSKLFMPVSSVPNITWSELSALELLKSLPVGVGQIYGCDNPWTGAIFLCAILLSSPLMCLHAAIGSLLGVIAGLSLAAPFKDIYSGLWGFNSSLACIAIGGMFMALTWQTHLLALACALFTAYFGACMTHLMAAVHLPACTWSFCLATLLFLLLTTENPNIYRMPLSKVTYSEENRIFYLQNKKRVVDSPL
In words: Inhibition of UT-B in rat whole blood after 15 mins by RBC lysis assay. In kind it is tissue-based. The essentials:
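Whole rat blood diluted to ~1.5% hematocrit in PBS with 1.25 M acetamide. Erythrocytes exposed to compound for 15 min, then rapidly mixed with PBS. Lysis read as absorbance at 710 nm; % inhibition calculated relative to negative and positive controls.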

For data set [4], the target named is T2, Urea transporter 2 (Rattus norvegicus, UniProt Q62668).
T2 sequence (Q62668 whole entry): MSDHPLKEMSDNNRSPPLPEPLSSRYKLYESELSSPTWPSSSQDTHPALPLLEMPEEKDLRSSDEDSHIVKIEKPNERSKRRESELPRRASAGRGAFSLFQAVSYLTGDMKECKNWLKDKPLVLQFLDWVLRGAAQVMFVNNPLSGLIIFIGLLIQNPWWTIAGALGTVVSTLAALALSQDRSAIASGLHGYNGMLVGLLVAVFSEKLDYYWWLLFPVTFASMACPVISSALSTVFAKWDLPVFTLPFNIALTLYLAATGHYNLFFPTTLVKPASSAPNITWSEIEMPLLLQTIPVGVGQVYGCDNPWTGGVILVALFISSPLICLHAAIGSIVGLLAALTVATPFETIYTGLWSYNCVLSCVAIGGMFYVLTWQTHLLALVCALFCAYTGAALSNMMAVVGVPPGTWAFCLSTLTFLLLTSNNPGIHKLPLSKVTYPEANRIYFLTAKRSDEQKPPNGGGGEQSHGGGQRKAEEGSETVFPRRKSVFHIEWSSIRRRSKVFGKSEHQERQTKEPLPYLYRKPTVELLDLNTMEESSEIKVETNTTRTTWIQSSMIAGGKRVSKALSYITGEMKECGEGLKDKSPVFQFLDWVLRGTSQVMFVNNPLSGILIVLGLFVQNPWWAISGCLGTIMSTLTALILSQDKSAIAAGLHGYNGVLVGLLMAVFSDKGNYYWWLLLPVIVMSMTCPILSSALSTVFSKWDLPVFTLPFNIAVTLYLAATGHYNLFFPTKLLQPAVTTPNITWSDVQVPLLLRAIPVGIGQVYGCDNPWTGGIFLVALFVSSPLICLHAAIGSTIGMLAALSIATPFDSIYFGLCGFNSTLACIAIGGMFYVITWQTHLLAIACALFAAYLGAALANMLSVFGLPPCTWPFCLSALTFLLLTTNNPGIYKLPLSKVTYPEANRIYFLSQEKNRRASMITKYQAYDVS
In words: Inhibition of rat UT-A1 expressed in MDCK-UT-A1-AQP1-YFP cells after 15 mins by fluorescence assay. In kind it is cell-based.

Data set [5] in a line: Drug level in 1M NaOH treated with compound-18 assessed as compound formation. In kind it is physicochemical.
The target in data set [6] is T3, Urea transporter 2 (Rattus norvegicus) (UniProt Q62668).
T3 sequence (whole entry): T2 sequence (Q62668 whole entry)
Description: Reversible inhibition of rat UT-A1 expressed in MDCK-UT-A1-AQP1-YFP cells at IC50 measured 15 mins post compound washout by fluorescence assay. Format: cell-based.

Data set [7] deals with T3, Urea transporter 2 (Rattus norvegicus). Description: Non competitive inhibition of rat UT-A1 expressed in MDCK-UT-A1-AQP1-YFP cells at IC50 after 15 mins by fluorescence assay in presence of urea. In kind it is cell-based.
The target is the same in data set [8]. Description: Inhibition of rat UT-A1 expressed in MDCK-UT-A1-AQP1-YFP cells after 40 secs by fluorescence assay. In kind it is cell-based.
Data set [9] deals with Liver microsome. In words: Drug metabolism in rat liver microsomes assessed as [M+ H-16] formation by LC/MS analysis. As to conditions: TDE = time-dependent effect. Format: ADME. The essentials:
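Rat liver microsomes incubated with compound in presence of NADPH; disappearance of parent and appearance of metabolite followed by LC/MS over 60 min.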

Consider `CC(=O)Nc1ccc2c(c1)S(=O)(=O)c1cc(NC(C)=O)ccc1-2`, for which the remaining at 0.25 h in data set [1] is greater than 80%. Also, the Drug metabolism entry in data set [2] is recorded as “metabolite_notdetected”. In addition, the IC50 (as a rule, the concentration that inhibits the measured activity by half) in [3] came out at 2 µM; in data set [4], 15 µM.
Turning to `CC(C)C(=O)Nc1ccc2c(c1)C(=O)c1cc(NC(=O)C(C)C)ccc1-2`, the half-maximal inhibitory concentration (IC50) was determined as 50 µM in data set [3] and 18 µM in data set [4].
Regarding `CC(=O)/N=C1\C=CC2=c3ccc(NC(C)=O)cc3=CC2=C1`, the Drug metabolism result in [5] was “metabolite_detected”.
Take `Nc1cccc(C(=O)c2cccc(N)c2)c1`: the IC50 in data set [3] and in data set [4] was greater than 50 µM throughout.
In the case of `O=C(COCc1ccccc1)Nc1ccc2c(c1)C(=O)c1cc(NC(=O)COCc3ccccc3)ccc1-2`, the IC50 in data set [3] and in data set [4] was greater than 50 µM in each case.
For `O=C(O)/C=C\C(=O)Nc1ccc2c(c1)C(=O)c1cc(NC(=O)/C=C\C(=O)O)ccc1-2`, the 50% inhibitory concentration (IC50) in data set [3] is greater than 50 µM; in [4], 30 µM.
On to `O=C1c2cc(NC(=O)C(F)(F)F)ccc2-c2ccc(NC(=O)C(F)(F)F)cc21`, for which the concentration for half-maximal inhibition (IC50) in data set [3] came out at 7.5 µM; in data set [4] it was 10 µM.
In the case of `Nc1ccc2c(c1)C(=O)c1cc(N)ccc1-2`, the IC50 in [3] and in [4] was greater than 50 µM throughout.
`CCCC(=O)Nc1ccc2c(c1)C(=O)c1cc(NC(=O)CCC)ccc1-2`: the IC50 in [3] and in data set [4] was greater than 50 µM throughout.
Turning to `CS(=O)(=O)Nc1ccc2c(c1)C(=O)c1cc(NS(C)(=O)=O)ccc1-2`, the figures for the IC50 in [3] and in data set [4] were 2.5 µM and 1.5 µM, respectively.
In the case of `[N-]=[N+]=NCC(=O)Nc1ccc2c(c1)C(=O)c1cc(NC(=O)CN=[N+]=[N-])ccc1-2`, the half-inhibitory concentration (IC50) stood at 30 µM in data set [3] and 20 µM in data set [4].
For `CC(=O)Nc1ccc2c(c1)C(O)c1cc(NC(C)=O)ccc1-2`, the IC50 in data set [3] was 20 µM; in data set [4], greater than 50 µM.
On to `CC(=O)Nc1ccc2c(c1)C(=O)c1cc(NC(C)=O)ccc1-2`, for which the inhibition entry in [6], in [7] and in data set [8] was “Active” throughout. In [1], the remaining at 0.25 h is 60%. In addition, the Drug metabolism result in [2] was “metabolite_notdetected”; in [9], “tde”. For the same molecule, the IC50 in data set [3] is 1.5 µM; in [4] it was 1 µM.
Take `O=C(CO)Nc1ccc2c(c1)C(=O)c1cc(NC(=O)CO)ccc1-2`: the IC50 in data set [3] was 25 µM; in data set [4], 20 µM.
The matching figures for `O=C(COCc1ccccc1)Nc1cccc(C(=O)c2cccc(NC(=O)COCc3ccccc3)c2)c1`: greater than 50 µM and greater than 50 µM.
Regarding `CC(=O)Nc1ccc2c(c1)C(=NO)c1cc(NC(C)=O)ccc1-2`, the remaining at 0.25 h in [1] is greater than 80%. Moreover, in data set [2], the Drug metabolism entry is given as “metabolite_notdetected”. In addition, the results for the IC50 in data set [3] and in data set [4] were 25 µM and 12 µM, respectively.
Consider `O=C(CBr)Nc1ccc2c(c1)C(=O)c1cc(NC(=O)CBr)ccc1-2`, for which the half-inhibitory concentration (IC50) came out at 10 µM in data set [3] and 30 µM in data set [4].
Regarding `CCC(=O)Nc1ccc2c(c1)C(=O)c1cc(NC(=O)CC)ccc1-2`, the half-maximal inhibitory concentration (IC50) is 5 µM in [3] and 15 µM in data set [4].
`NC(=O)Nc1ccc2c(c1)C(=O)c1cc(NC(N)=O)ccc1-2`: the IC50 amounted to 1.2 µM in [3] and 2 µM in [4].
On to `CC(=O)Nc1cccc(C(=O)c2cccc(NC(C)=O)c2)c1`, for which the remaining at 0.25 h in data set [1] is greater than 80%. The Drug metabolism entry in [2] is “metabolite_notdetected”. Moreover, the concentration for half-maximal inhibition (IC50) stood at 20 µM in data set [3] and 18 µM in [4].
`COCCOCC(=O)Nc1ccc2c(c1)C(=O)c1cc(NC(=O)COCCOC)ccc1-2`: the IC50 in data set [3] is 50 µM; in data set [4], greater than 50 µM.
The matching figures for `O=C1c2cc(N3CCCS3(=O)=O)ccc2-c2ccc(N3CCCS3(=O)=O)cc21`: greater than 50 µM and greater than 50 µM.
For `CS(=O)(=O)Nc1cccc(C(=O)c2cccc(NS(C)(=O)=O)c2)c1`, the concentration for half-maximal inhibition (IC50) in data set [3] was 30 µM; in data set [4], greater than 50 µM.
In the case of `O=C1c2cc([N+](=O)[O-])ccc2-c2ccc([N+](=O)[O-])cc21`, the IC50 in data set [3] and in data set [4] was greater than 50 µM each time.
